Here are results for 7 molecules from PubChem BioAssay.

The nature of assay [1]: inhibitors of TNFa-induced NFkB p65 translocation, primary screen, imaging, HUVEC, MLSMR starter and 10KST1 sets (AID 438;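 active = inhibition above 20% together with a positive visual image hit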;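 also: compound added about 3h40 before a 20 min TNFalpha stimulation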;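 as to inhibition: signal is the nuclear over cytoplasmic p65 intensity ratio per well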). Particulars: HUVEC TNFa-induced p65 nuclear translocation; cell count: measured here: nuclei count (cytotoxicity indicator), at 2.08 µM; inhibition: at 2 µM, stronger effect = higher value, 0% TNFa-plus-vehicle, 100% no-TNFa wells.
Assay [2] in a line: endothelial E-selectin expression blockers – imaging, HUVEC, immunofluorescence, MLSMR starter and 10KST1 sets, primary screen (AID 487;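 active = visually confirmed hit in the image check and inhibition above 20%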;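 as to inhibition: signal is fraction of cell area covered by stained E-selectin grains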;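 as to nuclei count: 100% = median nuclei count of all wells on the same plate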). The following applies: HUVEC TNFalpha-induced E-selectin immunofluorescence imaging, at 2 µM; inhibition: stronger effect = higher value; nuclei count: measured here: cell number, toxicity.
A short description of assay [3]: Primary imaging screen for DUSP6 inhibitors that restore phospho-Erk in transfected HeLa cells, chemical complementation (AID 609;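 active = compounds giving at least 50% inhibition in the cell-based MKP-3 phosphatase rescue imaging test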;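 as to inhibition: phospho-Erk level distribution per well compared with pooled transfected vehicle control wells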). Particulars: HeLa MKP-3 transfected, phospho-Erk imaging KS statistic, at 10 µM, cells stimulated with TPA for 15 min.
Assay [4] concerns the target Dual specificity protein phosphatase 6 (Homo sapiens) (UniProt Q16828). The assay is described as above. The following applies: HeLa MKP-3 transfected, phospho-Erk imaging KS statistic; at 10 µM; stronger effect = higher value; cells stimulated with TPA for 15 min.
For assay [5], the target named is Voltage-gated potassium channel subunit beta-2 (Rattus norvegicus) (UniProt P62483). As to the kind of experiment: inhibitors of rat Kvbeta2 reductase activity – biochemical, NADPH fluorescence, primary screen (AID 622;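 active = fluorescence slope higher than the sample average by over 3 SD, cut at about -0.22 in these data, passing the limit was not always enough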;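 also: slope of raw intensity against log time taken from 70 to 1610 s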). Particulars: recombinant KvBeta, 4-cyanobenzaldehyde reduction, at 10 µM, stronger effect = higher value.
Sequence of Voltage-gated potassium channel subunit beta-2 (Rattus norvegicus) (P62483 whole entry, looked up): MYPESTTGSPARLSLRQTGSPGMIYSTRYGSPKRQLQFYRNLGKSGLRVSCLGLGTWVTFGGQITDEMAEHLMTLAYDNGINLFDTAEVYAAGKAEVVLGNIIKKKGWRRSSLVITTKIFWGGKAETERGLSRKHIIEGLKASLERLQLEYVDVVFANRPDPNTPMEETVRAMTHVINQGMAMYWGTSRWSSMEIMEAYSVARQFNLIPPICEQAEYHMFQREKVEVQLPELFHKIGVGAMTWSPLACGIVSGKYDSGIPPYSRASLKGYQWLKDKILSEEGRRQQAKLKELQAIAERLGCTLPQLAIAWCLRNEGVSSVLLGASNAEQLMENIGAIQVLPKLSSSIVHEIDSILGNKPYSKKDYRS
Assay [6] has the same target. The assay can be described thus: enhancers of rat Kvbeta2 NADPH turnover – biochemical, NADPH fluorescence, primary screen (AID 623).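 Also: fluorescence intensity change per second fitted from 20 to 320 s.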 Particulars: Recombinant KvBeta, NADPH fluorescence decrease slope, 10 min; at 10 µM; stronger effect = lower value.
Assay [7] concerns the target Muscarinic acetylcholine receptor M4 (Homo sapiens) (UniProt P08173). As to the kind of experiment: M4-linked GIRK flux change, two-sided – cell-based, HEK293 M4/GIRK, thallium flux, BTC-AM, M4 allosteric agonist project, primary screen (AID 625;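 active = fluorescence slope after compound addition differing from the mean of all tested samples at 99.7% confidence, mostly higher but some lower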;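 also: thallium influx through GIRK channels coupled to M4 in HEK293 cells with BTC-AM dye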). Particulars: at 10 µM, actives lie on both sides. Put shortly:
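Material: M4/GIRK1/GIRK2 stable HEK293 cell line. Medium: pH 7.3 thallium assay buffer. Dosing: single compound concentration, 10 µM final. Schedule: 1 h dye loading, 2 min kinetic read. Measured by: kinetic fluorescence with BTC-AM dye. Read-out: post-addition slope, 15–24 s, of baseline-normalized fluorescence. Benchmarks: carbachol and DMSO controls.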

Assay [8] can be described thus: inhibitors of larval lipid processing in zebrafish, primary screen, whole organism, PED6 fluorescence, gall bladder and intestine (AID 686;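 active = a full or partial loss of lipid-probe fluorescence in the fish gall bladder, intestine or both, judged by eye; inactive = no fluorescence loss, or compound toxic to the fish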;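 also: larvae 5 to 7 days old with five fish per well; signal comes from phospholipase A2 cleavage of quenched PED6 carried via bile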). The following applies: Zebrafish larvae PED6 lipid processing, fluorescence scoring; screened at 20 µM (by protocol). In outline: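 System: live zebrafish larvae aged 5-7 days, whole organism; measure: graded gall bladder and intestinal fluorescence inhibition per well; incubation: overnight exposure; reagent: ingested quenched lipid PED6 at 100 nM; signal: By-eye fluorescence microscopy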

Assay [9] in a line: loss of swimming-algae plug formation – whole organism, Chlamydomonas reinhardtii, WT vs cilia-less mutant, absorbance, 96-well, primary screen (AID 463189;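 active = inhibition at or above 50% relative to wild type and mutant plate controls; inactive = inhibition below 50%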;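 also: 0% = wild type cc124 cells in DMSO and 100% = ciliumless bld1 mutant cells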). Particulars: Chlamydomonas reinhardtii gravitaxis, OD600 absorbance, 2 days; at 10 µM; stronger effect = higher value.
The mark [10] stands for this setting: measured here: cell density z-score.
Setting [11] is: measured here: nuclear c-Myc green intensity z-score.
Setting [12] is: measured here: nuclear pErk red intensity z-score, stronger effect = higher value.

The source made the active and inactive calls.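 The calls were made as follows, unless noted: active = NADPH fluorescence slope more negative than the mean of all samples by about 3 SD, 99.7% confidence; inactive = the rest.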

Sequence of Dual specificity protein phosphatase 6 (Homo sapiens) (Q16828 whole entry, looked up): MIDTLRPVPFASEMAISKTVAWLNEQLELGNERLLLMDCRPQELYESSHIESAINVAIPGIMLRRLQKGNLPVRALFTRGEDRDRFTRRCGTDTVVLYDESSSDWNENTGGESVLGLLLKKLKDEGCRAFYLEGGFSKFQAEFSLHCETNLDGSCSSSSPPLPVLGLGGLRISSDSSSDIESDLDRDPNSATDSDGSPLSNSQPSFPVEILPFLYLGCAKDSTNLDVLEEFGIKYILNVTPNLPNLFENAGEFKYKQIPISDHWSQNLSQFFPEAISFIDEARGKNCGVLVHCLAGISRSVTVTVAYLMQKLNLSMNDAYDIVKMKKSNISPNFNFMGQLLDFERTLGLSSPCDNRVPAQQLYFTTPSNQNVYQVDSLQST
Sequence of Muscarinic acetylcholine receptor M4 (Homo sapiens) (P08173 whole entry, looked up): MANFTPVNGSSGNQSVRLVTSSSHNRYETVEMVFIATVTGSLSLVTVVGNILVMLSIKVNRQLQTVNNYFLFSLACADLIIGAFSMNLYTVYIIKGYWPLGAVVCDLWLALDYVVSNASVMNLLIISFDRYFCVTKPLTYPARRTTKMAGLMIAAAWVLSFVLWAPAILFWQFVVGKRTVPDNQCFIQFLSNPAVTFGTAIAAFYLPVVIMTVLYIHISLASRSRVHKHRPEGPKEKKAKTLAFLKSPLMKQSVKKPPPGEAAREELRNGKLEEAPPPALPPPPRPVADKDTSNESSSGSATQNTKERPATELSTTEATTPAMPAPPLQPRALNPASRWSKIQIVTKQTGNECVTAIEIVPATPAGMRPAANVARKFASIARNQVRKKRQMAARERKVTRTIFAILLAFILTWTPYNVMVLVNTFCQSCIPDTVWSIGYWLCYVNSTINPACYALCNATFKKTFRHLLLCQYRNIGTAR

In the case of `N#Cc1cccc(-n2c(-c3ccccc3)nnc2-c2ccccc2)c1C#N`, the cell count in [1] turned out to be 587. Also, the inhibition in assay [1] is -2.7% (inactive); in [2], -7.1% (inactive); in assay [4], -7.86% (inactive); in assay [9], 6.01% (inactive). In addition, the nuclei count in [2] was 99.3%. The z-score is -3.17 in [3] (setting [10]), 1.25 in assay [3] (setting [11]) and 1.22 in assay [3] (setting [12]). For the same molecule, the fluorescence slope in assay [5] was -0.508 (inactive); in assay [7], 0.00624 (inactive). For the same molecule, the NADPH fluorescence slope in [6] is -6.3e-05 (inactive). For the same molecule, the molecule was classed as inactive in assay [8].
With `COC(=O)C(NC(=O)c1ccccc1)(Nc1nccs1)C(F)(F)F` (stereo unspecified), the cell count in assay [1] stood at 677. Moreover, the inhibition in assay [1] is -5.5% (inactive); in assay [2] it was -7.4% (inactive); in [4] it was 22.1% (inactive); in assay [9], -5.27% (inactive). Also, in assay [2], the nuclei count is 159%. Besides, the z-score in assay [3] (setting [10]) is 1.36; in assay [3] (setting [11]), -0.846; in assay [3] (setting [12]), 0.224. The fluorescence slope was -0.474 (inactive) in assay [5] and 0.00463 (inactive) in assay [7]. Besides, the NADPH fluorescence slope in [6] is -2.6e-05 (inactive). The call in assay [8] was inactive.
On to `O=C(CC(c1ccco1)S(=O)(=O)c1ccccc1)c1ccc(F)cc1` (stereo unspecified), for which the cell count in assay [1] was 585. Moreover, the inhibition in assay [1] was -2% (inactive); in assay [2] it was -105% (inactive); in [4], -14.6% (inactive); in assay [9], 28.8% (inactive). In addition, the nuclei count in assay [2] is 138%. In addition, the z-score in assay [3] (setting [10]) is -0.324; in assay [3] (setting [11]), 0.355; in [3] (setting [12]), 1.32. The fluorescence slope in [5] was -0.413 (inactive); in [7], 0.00466 (inactive). Also, the NADPH fluorescence slope in assay [6] is -0.000113 (inactive). Besides, the molecule was called inactive in assay [8].
As to `CC(=O)N1CCN(C2c3cccc4cccc(c34)C2NS(=O)(=O)c2ccccc2)CC1` (stereo unspecified), the cell count in assay [1] was determined as 507. Further, the inhibition was -0.3% (inactive) in assay [1], -19.2% (inactive) in assay [2], 33.3% (inactive) in [4] and 30.1% (inactive) in [9]. The molecule also returned a nuclei count in [2] of 101%. Also, the z-score was 1.9 in assay [3] (setting [10]), -1.56 in assay [3] (setting [11]) and -0.633 in [3] (setting [12]). Besides, the fluorescence slope in assay [5] is -0.462 (inactive); in [7], 0.00522 (inactive). Moreover, the NADPH fluorescence slope in assay [6] was -4.4e-05 (inactive). In addition, the call in [8] was inactive.
As for `CC(NC(=O)OCc1ccccc1)C(=O)OCN1C(=O)c2ccccc2C1=O` (stereo unspecified), the cell count in [1] stood at 519. The inhibition in assay [1] is -9.1% (inactive); in [2], -64.3% (inactive); in [4], -3.97% (inactive); in assay [9] it was 28% (inactive). The nuclei count in assay [2] turned out to be 130%. Further, the figures for the z-score in assay [3] (setting [10]), in assay [3] (setting [11]) and in assay [3] (setting [12]) were 0.544, -1.4 and 0.638, respectively. Besides, the results for the fluorescence slope in assay [5] and in assay [7] were -0.391 (inactive) and 0.00711 (inactive), respectively. The NADPH fluorescence slope in [6] was -4.8e-06 (inactive). In addition, in assay [8], the molecule was classed as inactive.
As for `Cc1sc(-n2c(C)cc(/C=N/n3cnnc3)c2C)c(C#N)c1C`, the cell count in [1] is 408. Further, the inhibition in assay [1] was 1.9% (inactive); in assay [2], 29.3% (inactive); in [4], 3.56% (inactive); in assay [9] it was 14% (inactive). In assay [2], this molecule yielded a nuclei count of 85.2%. The z-score in [3] (setting [10]) was -1.21; in assay [3] (setting [11]) it was -0.424; in assay [3] (setting [12]), 0.842. Besides, the fluorescence slope was -0.546 (inactive) in assay [5] and 0.00473 (inactive) in assay [7]. In addition, in assay [6], the NADPH fluorescence slope was -9.2e-05 (inactive). The molecule was called inactive in assay [8].
Consider `CCCSc1nnc2n(Cc3ccccc3)c(=O)c3c4c(sc3n12)CCC4`, for which, in assay [1], the cell count is 405. Besides, the inhibition is -0.7% (inactive) in assay [1], -31.5% (inactive) in assay [2], -4.59% (inactive) in assay [4] and 9.79% (inactive) in assay [9]. In [2], the nuclei count stood at 170%. In addition, the z-score is 0.317 in assay [3] (setting [10]), -0.563 in assay [3] (setting [11]) and 1.11 in assay [3] (setting [12]). In addition, the fluorescence slope in assay [5] was -0.453 (inactive); in assay [7], 0.00548 (inactive). Besides, the NADPH fluorescence slope in assay [6] was -0.000111 (inactive). For the same molecule, the result in assay [8] was inactive.
